Reference: ChEMBL document CHEMBL3596186, “Synthesis and biological evaluation of diarylthiazole derivatives as antimitotic and antivascular agents with potent antitumor activity” (Bioorg Med Chem, 2015)
The source made the active and inactive calls. The calls are words filed in the database; no cut-off is given here.

Key:
HCT-116 [1] = test: Cell cycle arrest in human HCT116 cells assessed as accumulation at S phase at 0.5 uM after 24 hrs by flow cytometry (reference value: 25.66%); assay type: functional
HCT-116 [2] = test: Induction of apoptosis in human HCT116 cells assessed as late apoptotic cells at 0.5 uM after 24 hrs by annexin V/propidium iodide staining-based flow cytometry (reference value: 1.71%); assay type: functional
Procedure, shortened: (§1)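 HCT116 cells treated with compound or DMSO for 24 or 48 h, trypsinized, washed twice in PBS and dual-stained with annexin-V and PI. Analysed by flow cytometry: early apoptotic cells scored as annexin-V+/PI−, late apoptotic cells as annexin-V+/PI+.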

HUVEC [3] = test: Antivascular activity against HUVEC assessed as aggregation of cells in small clumps at 250 to 500 nM after 8 hrs by Matrigel assay; assay type: functional, cell-based; details: Homo sapiens
Procedure, shortened: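 Wells of prechilled plates coated with Matrigel and solidified 45 min at 37 °C. HUVECs (1 × 10^4) in EBM-2 containing compound (125-500 nM) seeded onto the gel and incubated 8 h at 37 °C. Capillary networks photographed at 100×; tubule numbers and line lengths counted manually.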

HCT-116 [4] = test: Induction of apoptosis in human HCT116 cells assessed as late apoptotic cells at 0.2 uM after 24 hrs by annexin V/propidium iodide staining-based flow cytometry (reference value: 1.71%); assay type: functional; procedure, shortened: as §1
HCT-116 [5] = test: Induction of apoptosis in human HCT116 cells assessed as early apoptotic cells at 0.2 uM after 24 hrs by annexin V/propidium iodide staining-based flow cytometry (reference value: 2.83%); assay type: functional; procedure, shortened: as §1
HCT-116 [6] = test: Induction of apoptosis in human HCT116 cells assessed as early apoptotic cells at 0.5 uM after 24 hrs by annexin V/propidium iodide staining-based flow cytometry (reference value: 2.83%); assay type: functional; procedure, shortened: as §1
HepG2 [7] = test: Induction of apoptosis in human HepG2 cells assessed as late apoptotic cells at 0.5 uM after 24 hrs by annexin V/propidium iodide staining-based flow cytometry (reference value: 3.74%); assay type: functional
HCT-116 [8] = test: Induction of apoptosis in human HCT116 cells assessed as early apoptotic cells at 1 uM after 48 hrs by annexin V/propidium iodide staining-based flow cytometry (reference value: 2.83%); assay type: functional; procedure, shortened: as §1
HCT-116 [9] = test: Induction of apoptosis in human HCT116 cells assessed as necrotic cells at 1 uM after 24 hrs by annexin V/propidium iodide staining-based flow cytometry (reference value: 3.49%); assay type: functional
HepG2 [10] = test: Antiproliferative activity against human HepG2 cells after 48 hrs by MTT assay; assay type: functional, cell-based; details: HepG2, 48 h
Procedure, shortened: (§2)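 HCT116, HepG2, SMMC-7721, SK-OV-3 and A2780s grown in DMEM; A549 and MCF-7 in RPMI-1640; all with 10% FBS and penicillin/streptomycin at 37 °C, 5% CO2. Log-phase cells at 40,000-50,000 cells/mL treated with graded concentrations for 48 h. MTT 3 h, DMSO solubilization, A570. IC50 from percent growth versus untreated control; mean ± SEM of ≥3 independent dose-response experiments.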

HCT-116 [11] = test: Induction of apoptosis in human HCT116 cells assessed as necrotic cells at 0.5 uM after 48 hrs by annexin V/propidium iodide staining-based flow cytometry (reference value: 3.49%); assay type: functional
A549 [12] = test: Antiproliferative activity against human A549 cells after 48 hrs by MTT assay; assay type: functional, cell-based; details: A549, 48 h; procedure, shortened: as §2
A549 [13] = test: Resistance ratio, ratio of IC50 for human taxol-resistant A549 cells to IC50 for human A549 cells; assay type: functional
Procedure, shortened: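 MTT assay: log-phase cells at 40,000-50,000 cells/mL in RPMI-1640 with 10% FBS, exposed to graded concentrations for 48 h, then MTT 3 h, DMSO solubilization, absorbance at 570 nm. IC50 from growth versus untreated control, at least three independent experiments. Ratio = resistant-line IC50 / parental-line IC50.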

HepG2 [14] = test: Induction of apoptosis in human HepG2 cells assessed as necrotic cells at 1 uM after 24 hrs by annexin V/propidium iodide staining-based flow cytometry (reference value: 1.59%); assay type: functional
HepG2 [15] = test: Induction of apoptosis in human HepG2 cells assessed as early apoptotic cells at 0.2 uM after 24 hrs by annexin V/propidium iodide staining-based flow cytometry (reference value: 0.87%); assay type: functional
HCT-116 [16] = test: Induction of apoptosis in human HCT116 cells assessed as viable cells at 1 uM after 24 hrs by annexin V/propidium iodide staining-based flow cytometry (reference value: 92%); assay type: functional; details: HCT-116, 24 h, read-out: Activity
HepG2 [17] = test: Cell cycle arrest in human HepG2 cells assessed as accumulation at G2/M phase at 0.2 uM after 24 hrs by flow cytometry (reference value: 11.29%); assay type: functional
HCT-116 [18] = test: Induction of apoptosis in human HCT116 cells assessed as late apoptotic cells at 1 uM after 24 hrs by annexin V/propidium iodide staining-based flow cytometry (reference value: 1.71%); assay type: functional
HCT-116 [19] = test: Induction of apoptosis in human HCT116 cells assessed as necrotic cells at 0.2 uM after 48 hrs by annexin V/propidium iodide staining-based flow cytometry (reference value: 3.49%); assay type: functional
HUVEC [20] = test: Antiproliferative activity against HUVEC after 48 hrs by MTT assay; assay type: cell-based; details: Homo sapiens
Procedure, shortened: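 HUVECs isolated from umbilical cord veins and grown in EBM-2 with growth factors at 37 °C, 5% CO2. Log-phase cells at 40,000-50,000 cells/mL exposed to a compound dilution series for 48 h. MTT added for 3 h, formazan dissolved in DMSO, absorbance read at 570 nm. IC50 taken from percent growth versus untreated control.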

MCF7 = test: Antiproliferative activity against human MCF7 cells after 48 hrs by MTT assay; assay type: functional, cell-based; details: MCF7, 48 h; procedure, shortened: as §2
HepG2 [21] = test: Induction of apoptosis in human HepG2 cells assessed as early apoptotic cells at 0.5 uM after 24 hrs by annexin V/propidium iodide staining-based flow cytometry (reference value: 0.87%); assay type: functional
HepG2 [22] = test: Cell cycle arrest in human HepG2 cells assessed as accumulation at G1 phase at 0.2 uM after 24 hrs by flow cytometry (reference value: 62.74%); assay type: functional
HepG2 [23] = test: Induction of apoptosis in human HepG2 cells assessed as viable cells at 1 uM after 24 hrs by annexin V/propidium iodide staining-based flow cytometry (reference value: 89.8%); assay type: functional; details: HepG2, 24 h, read-out: Activity
HCT-116 [24] = test: Induction of apoptosis in human HCT116 cells assessed as early apoptotic cells at 0.5 uM after 48 hrs by annexin V/propidium iodide staining-based flow cytometry (reference value: 2.83%); assay type: functional; procedure, shortened: as §1
HCT-116 [25] = test: Cell cycle arrest in human HCT116 cells assessed as accumulation at G2/M phase at 0.5 uM after 24 hrs by flow cytometry (reference value: 20.36%); assay type: functional
HUVEC [26] = test: Antimigratory activity against HUVEC after 24 hrs by phase contrast microscopy; assay type: functional, cell-based; details: Homo sapiens
Procedure, shortened: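 HUVEC monolayers grown overnight in 6-well plates, scratched with pipet tips, washed twice with PBS, then given fresh EBM2 with vehicle or compound. Imaged by phase contrast at 0 and 24 h (100×). Migrated cells counted manually in 3 separate fields; mean ± SD from three fields.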

HepG2 [27] = test: Induction of apoptosis in human HepG2 cells assessed as necrotic cells at 0.5 uM after 48 hrs by annexin V/propidium iodide staining-based flow cytometry (reference value: 1.59%); assay type: functional

Question: With `CCOc1ccc(-c2nc(N)sc2-c2cc(OC)c(OC)c(OC)c2)cc1` as the compound, how does the Activity (HCT-116 [1]) read?
Answer: 20.51%

Question: What about the Activity (HCT-116 [2]) of the same compound?
Answer: 10.8%

Question: What about the Activity (HUVEC [3]) of the same compound?
Answer: Active

Question: What about the Activity (HCT-116 [4]) of the same compound?
Answer: 8.08%

Question: And the Activity (HCT-116 [5])?
Answer: 7.8%

Question: What about the Activity (HCT-116 [6]) of the same compound?
Answer: 11.2%

Question: And the Activity (HepG2 [7])?
Answer: 7.86%

Question: What about the Activity (HCT-116 [8]) of the same compound?
Answer: 43.1%

Question: What about the Activity (HCT-116 [9]) of the same compound?
Answer: 3.15%

Question: And the IC50 (HepG2 [10])?
Answer: 26.4 nM

Question: What about the Activity (HCT-116 [11]) of the same compound?
Answer: 4.36%

Question: And the IC50 (A549 [12])?
Answer: 84 nM

Question: And the “Ratio IC50” value (A549 [13])?
Answer: 0.51

Question: What about the Activity (HepG2 [14]) of the same compound?
Answer: 0.79%

Question: What about the Activity (HepG2 [15]) of the same compound?
Answer: 10.08%

Question: And the viability at 1 µM (HCT-116 [16])?
Answer: 62.1%

Question: What about the Activity (HepG2 [17]) of the same compound?
Answer: 19.56%

Question: What about the Activity (HCT-116 [18]) of the same compound?
Answer: 17.1%

Question: What about the Activity (HCT-116 [19]) of the same compound?
Answer: 5.36%

Question: What about the IC50 (HUVEC [20]) of the same compound?
Answer: 40.2 nM

Question: What about the IC50 (MCF7) of the same compound?
Answer: 100 nM

Question: And the Activity (HepG2 [21])?
Answer: 11.2%

Question: What about the Activity (HepG2 [22]) of the same compound?
Answer: 50.57%

Question: What about the viability at 1 µM (HepG2 [23]) of the same compound?
Answer: 65.4%

Question: And the Activity (HCT-116 [24])?
Answer: 40.3%

Question: What about the Activity (HCT-116 [25]) of the same compound?
Answer: 68.04%

Question: And the Activity (HUVEC [26])?
Answer: Dose-dependent effect

Question: What about the Activity (HepG2 [27]) of the same compound?
Answer: 0.7%
